As a reminder, the EC50 is the midpoint of the concentration-response curve. As a reminder, the IC50 is the concentration at which inhibition is half-maximal.

The values that follow come from ChEMBL document CHEMBL4613249, “Serendipitous Discovery of Leucine and Methionine Depletion Agents during the Search for Polyamine Transport Inhibitors” (J Med Chem, 2020).

Activity calls are given as the source filed them.

The nature of data set [1]: Selectivity index, ratio of IC50 for cytotoxicity against CHOK1 cells assessed as reduction in cell viability after 48 hrs by MTS assay to IC50 for […] human L3.6PL cells assessed as reduction in cell viability after 48 hrs by MTS assay. The procedure, abridged:
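The ratio is of 48 h IC50 values from MTS growth assays. CHO K1/CHO-MG cells were plated at 1000 cells/well and L3.6pl at 500 cells/well, drug in PBS was added after overnight incubation, and absorbance was read at 490 nm. IC50 is 50% growth versus untreated control; runs were done twice in triplicate.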

Data set [2] has as its system L3.6pl. Description: Effect on polyamine level in human L3.6PL cells assessed as glutamic acid level per mg protein in supernatant at 5 uM measured after 72 hrs in presence of amine oxidase suppressor aminoguanidine by LCMS analysis (reference value: 23412 +/- 3983 pmol/mg).
Data set [3] concerns the target Large neutral amino acids transporter small subunit 1 (Homo sapiens) (UniProt Q01650). As to the kind of experiment: Inhibition of LAT1-mediated amino acid transport in human L3.6PL cells assessed as reduction in intracellular methionine level by measuring methionine level per mg protein in cell lysate at 5 uM measured after 72 hrs by LCMS analysis (reference value: 167 +/- 67 pmol/mg). It counts as cell-based. The gist of the method: (§1)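 L3.6pl cells (50,000 cells/mL, 10 mL, 1 mM aminoguanidine) were seeded in poly-lysine-treated 9 cm dishes and incubated overnight at 37°C. They were then dosed with compound at 2, 5 or 7 μM from PBS stocks (2, 5, 7 mM) and incubated 72 h. Runs were done in triplicate, with amino acid levels per mg protein.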

In data set [4] the test system is L3.6pl. Description: Effect on polyamine level in human L3.6PL cells assessed as arginine level per mg protein in supernatant at 5 uM measured after 72 hrs in presence of amine oxidase suppressor aminoguanidine by LCMS analysis (reference value: 22121 +/- 10585 pmol/mg). Type of data set: functional.
Data set [5] has as its system L3.6pl. As to the kind of experiment: Potentiation of 2 uM N-(anthracenylmethyl) homospermidine-induced toxicity in human L3.6PL cells assessed as increase in Ant-44-induced reduction in cell growth measured after 72 hrs in presence of amine oxidase suppressor aminoguanidine by MTS assay. Type of data set: functional, cell-based. The procedure, abridged:
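L3.6pl cells (500 cells/well) were pretreated 24 h with 250 μM aminoguanidine in PBS, then given Ant-44 (2 μM) with increasing compound for 72 h at 37°C. MTS growth was read, with EC50 relative to the Ant-44-only control.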
In general terms: Tetrazolium assays rely on reduction of a dye to a coloured formazan, in cell work by metabolically active cells.

For data set [6], the system named is CHO-K1. As to the kind of experiment: Potentiation of 0.5 uM N-(anthracenylmethyl) homospermidine-induced toxicity in CHOK1 cells assessed as increase in Ant-44-induced reduction in cell growth at 5 uM measured after 48 hrs in presence of amine oxidase suppressor aminoguanidine by microscopy analysis. Conditions: Cricetulus griseus. It counts as functional, cell-based. The procedure, abridged:
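CHO K1 cells treated 48 h at 37°C with Ant-44 (0.5 μM) plus 5 μM compound, after 1 mM aminoguanidine pretreatment, were examined by microscope for cell number and shape versus untreated control cells.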

Data set [7] relates to CHO-MG. Description: Induction of polyamine efflux in aminoguanidine pretreated CHO-MG cells assessed as reduction in cell viability measured after 72 hrs in presence of putrescine by MTS assay. Conditions: chinese hamster. Type of data set: ADME, cell-based, Cricetulus griseus.
Data set [8] deals with L3.6pl. As to the kind of experiment: Cytotoxicity against human L3.6PL cells assessed as reduction in cell viability at 0.25 to 20 uM measured after 24 to 72 hrs by MTS assay. Type of data set: cell-based. The gist of the method:
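Time course in L3.6pl cells, 500 cells/well, with compound alone for 24, 48 and 72 h exposure at 37°C. Growth by MTS absorbance at 490 nm relative to untreated control.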

The subject of data set [9] is L3.6pl. Description: Induction of polyamine import in human L3.6PL cells assessed as increase in intracellular Ant-44 uptake by measuring Ant-44 level per protein at 1 measured up to 72 hrs in presence of amine oxidase suppressor aminoguanidine by LCMS analysis (reference value: 2.15 +/- 0.1 nmol/mg). It counts as functional.
The test system of data set [10] is L3.6pl. As to the kind of experiment: Effect on polyamine level in human L3.6PL cells assessed as putrescine level per mg protein in supernatant at 5 uM measured after 72 hrs in presence of amine oxidase suppressor aminoguanidine by LCMS analysis (reference value: 977 +/- 522 pmol/mg). Type of data set: functional.
The subject of data set [11] is L3.6pl. As to the kind of experiment: Effect on polyamine level in human L3.6PL cells assessed as leucine level per mg protein in supernatant at 5 uM measured after 72 hrs in presence of amine oxidase suppressor aminoguanidine by LCMS analysis (reference value: 18009 +/- 9061 pmol/mg). Type of data set: functional.
Data set [12] concerns L3.6pl. As to the kind of experiment: Effect on polyamine level in human L3.6PL cells assessed as spermine level per mg protein in supernatant at 2 uM measured after 72 hrs in presence of amine oxidase suppressor aminoguanidine by LCMS analysis (reference value: 6152 +/- 5596 pmol/mg). It counts as functional.
For data set [13], the system named is CHO-K1. Description: Induction of polyamine efflux in aminoguanidine pretreated CHOK1 cells assessed as reduction in cell viability measured after 72 hrs in presence of putrescine by MTS assay. Type of data set: ADME, cell-based, Cricetulus griseus. The conditions noted are these: chinese hamster, cho-k1, 72 h.
Data set [14] relates to L3.6pl. As to the kind of experiment: Effect on polyamine level in human L3.6PL cells assessed as ornithine level per mg protein in supernatant at 5 uM measured after 72 hrs in presence of amine oxidase suppressor aminoguanidine by LCMS analysis (reference value: 10588 +/- 3212 pmol/mg). It counts as functional.
In data set [15] the test system is L3.6pl. As to the kind of experiment: Cytotoxicity against human L3.6PL cells assessed as reduction in cell viability measured after 72 hrs by MTS assay. Type of data set: cell-based. The procedure, abridged:
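L3.6pl cells, 500 cells/well in RPMI 1640 with 10% FBS and 250 μM aminoguanidine, plated overnight. Compound in PBS added, then 72 h at 37°C. MTS absorbance at 490 nm. IC50 is the dose giving 50% relative growth versus untreated control. Run twice in triplicate.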

The target of data set [16] is Large neutral amino acids transporter small subunit 1 (Homo sapiens) (UniProt Q01650). Description: Inhibition of LAT1-mediated [3H]-leucine uptake in human L3.6PL cells at 2 to 20 uM and 37 degree C measured after 2 mins by scintillation counter method. It counts as cell-based.
Chain of Large neutral amino acids transporter small subunit 1 (Homo sapiens) (Q01650 whole entry): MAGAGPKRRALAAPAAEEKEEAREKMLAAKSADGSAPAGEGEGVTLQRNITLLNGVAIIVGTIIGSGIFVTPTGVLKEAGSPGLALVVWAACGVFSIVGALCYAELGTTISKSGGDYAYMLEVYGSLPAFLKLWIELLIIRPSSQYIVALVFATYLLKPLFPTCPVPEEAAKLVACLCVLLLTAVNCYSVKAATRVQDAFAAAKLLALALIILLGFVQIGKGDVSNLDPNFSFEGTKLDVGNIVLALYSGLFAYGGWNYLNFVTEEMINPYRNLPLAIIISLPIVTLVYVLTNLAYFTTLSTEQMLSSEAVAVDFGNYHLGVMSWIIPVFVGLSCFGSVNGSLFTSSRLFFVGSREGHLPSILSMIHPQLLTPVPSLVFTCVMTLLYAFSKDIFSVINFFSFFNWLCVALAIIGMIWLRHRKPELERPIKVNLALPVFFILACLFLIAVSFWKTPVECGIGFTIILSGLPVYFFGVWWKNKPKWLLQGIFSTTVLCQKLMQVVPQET
Data set [17] deals with L3.6pl. As to the kind of experiment: Effect on polyamine level in human L3.6PL cells assessed as glutamic acid level per mg protein in supernatant at 2 uM measured after 72 hrs in presence of amine oxidase suppressor aminoguanidine by LCMS analysis (reference value: 23412 +/- 3983 pmol/mg).
The target in data set [18] is Large neutral amino acids transporter small subunit 1 (Homo sapiens) (UniProt Q01650). As to the kind of experiment: Inhibition of LAT1-mediated amino acid transport in human L3.6PL cells assessed as reduction in intracellular leucine level measured after 72 hrs by LCMS analysis. It counts as cell-based. The procedure, abridged: as §1
The test system of data set [19] is CHO-K1. As to the kind of experiment: Potentiation of 0.5 uM N-(anthracenylmethyl) homospermidine-induced toxicity in CHOK1 cells assessed as increase in Ant-44-induced reduction in cell growth measured after 48 hrs in presence of amine oxidase suppressor aminoguanidine by MTS assay. Type of data set: functional, cell-based. Conditions: Cricetulus griseus. The gist of the method:
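CHO K1 cells were pretreated 24 h with 1 mM aminoguanidine, then given fixed Ant-44 (0.5 μM) plus increasing compound (up to 5 μM) for 48 h at 37°C. MTS growth was read, with EC50 defined as the dose halving growth relative to Ant-44 alone. Runs were done twice in triplicate, with SD.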

Turning to `CC(C)CCN1CCN([C@@H](CNCc2ccccc2)CC2CCCCC2)C[C@@H]1CC(C)C`, in [1], the “Ratio IC50” value was 2. Moreover, the Activity in [2] was 34033 pmol/mg; in [3], 41 pmol/mg; in [4] it was 43243 pmol/mg; in data set [7] it was “Active”; in [8], “Toxic”; in data set [9] it was 2.08 nmol/mg. The Activity was 2224 pmol/mg in [10]; 202092 pmol/mg in data set [11]; 2532 pmol/mg in data set [12]; “Active” in data set [13]; 15951 pmol/mg in data set [14]; 20231 pmol/mg in data set [17]. The Activity result in [19] was “Dose-dependent effect”. Besides, the EC50 in [5] is 290 nM; in data set [19] (CHO-K1, 48 h), 60 nM. Moreover, the result in data set [6] was Active. Besides, the IC50 in data set [15] came to 5900 nM. Also, in data set [16], the inhibition entry is “inactive”. The inhibition result in data set [18] was “Dose-dependent effect”.
